Data as given in PubChem BioAssay AID719 (SRMLSC, 2007).
Screen size: about 85,000 compounds; about 940 (1.1%) were called active. The full list was thinned out, with actives kept by preference. A number with no mark means an inactive call.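 How the source made its calls: active means viability at or below 50% in the single dose screen; inactive means viability above 50%.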

Assay: antiproliferative effect on LL 47 fibroblasts – human, LL 47 cells, CellTiter-Glo luminescence, primary screen (AID 719);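 further: compound exposure lasted 72 h before the ATP readout; 100% = median luminescence of untreated cell-only wells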
Details: LL 47 human lung fibroblast viability, ATP luminescence; at 10 µM; active compounds read low
Method in brief: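 Material: human LL 47 lung fibroblast cells; quantity: 1,150 cells/well; medium: IMEM plus 15% FBS; doses: 0.1% DMSO in all compound wells; timing: overnight attachment after seeding, then 72 h compound exposure at 37 °C; detection: CellTiter-Glo luminescence; measure: % viability of median cell-only signal; controls: cell-only wells, no compound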

Compared with CCCCC(C(=O)OCC(=O)c1ccc(OC)cc1)N1C(=O)c2ccccc2C1=O (stereo not given), COC(=O)C1=C(C(=O)OC)C2(OC1c1ccc(Br)cc1)C(=O)c1ccccc1C2=O (stereo not given) is higher in viability: 93.2% for the first, 105% for the second.

Compared with COC(=O)c1ccccc1NC(=O)Cc1ccccc1OC, COc1cccc(NC(=O)Cc2ccc(C)cc2)c1 is lower in viability: 102% for the first, 91.5% for the second.

Going from CCOc1ccc(Cn2nnc(C(=O)Nc3ccc(OC)cc3OC)c2N)cc1 to CCOc1ccc(Cn2nnc(C(=O)NCc3ccccc3)c2N)cc1, the viability rises from 81.2% to 84.8%.

Going from CC(C)N1C(=S)SC(C)(C)C1n1oc(=O)n(-c2ccc(Cl)c(Cl)c2)c1=O (stereo not given) to Cc1ccc(C)c(N2C(=O)CS/C2=N\NC(=O)c2ccccc2Cl)c1, the viability rises from 87.5% to 101%.

First: CCOC(=O)N1CCN(C(=O)c2n[nH]c(=O)c3ccccc23)CC1
Second: CC(=O)Nc1ccc(S(=O)(=O)N2CCN(C(=O)c3ccccc3F)CC2)cc1
The viability of the first is lower: 97.5% for the first, 105% for the second.

First: Cn1c2ccccc2c2c(C(=O)N3CCN(c4ccc(F)cc4)CC3)cn(C3CCCC3)c(=O)c21
Second: COc1ccc(Nc2ncc(C(=O)N3CCN(c4ccccc4OC)CC3)c3ccccc23)cc1
The viability of the first is lower: 85.9% for the first, 100% for the second.

First: Nc1nonc1-c1nc2ccccc2n1CCC(=O)O
Second: Nc1nonc1-c1nc2ccccc2n1Cc1ccc(F)cc1
The viability of the first is higher: 104% for the first, 52.3% for the second.

Going from CCOc1ccc(N=C2NC(=O)S/C2=C\c2ccc(O)cc2)cc1 to CCOc1cccc(-c2nnc3sc(COc4ccc(OC)cc4)nn23)c1, the viability falls from 102% to 99.8%.

Going from COc1ccc(C)cc1S(=O)(=O)NCCc1ccccc1 to Cc1ccc(Nc2nnc(SCc3ccccc3)s2)cc1, the viability rises from 97.6% to 102%.

Compared with Cc1nc(NC(=O)CN(C)S(=O)(=O)c2ccc(Cl)cc2)sc1C, Cc1cc(C)n(-c2nnc(C)n2NC(=O)c2cccc(Cl)c2)n1 is lower in viability: 98.6% for the first, 94.7% for the second.

Compared with Cc1ccc(-n2c(SCC(=O)Nc3ccc4c(c3)OCO4)nnc2-c2ccoc2C)cc1, O=C(CSc1nnc(-c2ccccn2)n1-c1ccccc1)Nc1ccc2c(c1)OCO2 is lower in viability: 99% for the first, 89.6% for the second.

Going from Cc1ccc(-n2c(SCC(=O)NCc3ccc4c(c3)OCO4)nnc2-c2cccnc2)c(C)c1 to O=C(Cn1cnc2c(nnn2Cc2ccc(F)cc2)c1=O)NCc1ccc2c(c1)OCO2, the viability falls from 95.8% to 93.2%.

First: O=C(c1cc2sccc2n1Cc1ccc(F)cc1)N1CCc2ccccc21
Second: O=C(CCn1c(SCC(=O)c2ccccc2)nc2ccccc2c1=O)NCc1ccc(F)cc1
The viability of the first is lower: 95.6% for the first, 103% for the second.

Going from Cc1ccc(OCC(=O)Nc2ccc(-c3nnc(-c4ccco4)o3)cc2)cc1 to COc1ccc(CC(=O)Nc2ccc(-c3nnc(-c4ccccc4)o3)cc2)cc1, the viability rises from 91.8% to 105%.

First: O=C(/C=C/NNC(=O)c1cccc(Br)c1)c1ccccc1
Second: O=c1c2ccccc2nc(N/N=C/c2ccccc2)n1O
The viability of the first is lower: 80.9% for the first, 99.1% for the second.

First: CCC(=O)Nc1sc(C(=O)N2CCCCC2)c(C)c1C#N
Second: COC(=O)CSc1nc2c(c(C3CC=CCC3)c1C#N)CCC2 (stereo not given)
The viability of the first is lower: 98% for the first, 101% for the second.

Going from CC(C)(C)C1CCc2c(sc3nc(SCC(N)=O)nc(N)c23)C1 (stereo not given) to CCCn1nnc2sc3c(c2c1=O)CCC(C)C3 (stereo not given), the viability falls from 99% to 88.2%.

Compared with CCOC(=O)c1nnn(-c2nonc2-n2cccc2)c1CN1CCC(C(=O)OCC)CC1, CCOC(=O)CSc1nnc(CNC(=O)c2ccco2)n1-c1ccc(F)cc1 is higher in viability: 95% for the first, 103% for the second.

Compared with O=C(CCN1C(=O)c2ccccc2C1=O)NCCN1CCOCC1, O=C(NCCN1CCOCC1)c1c(F)c(F)c(F)c(F)c1F is lower in viability: 104% for the first, 97.6% for the second.

First: Cc1ccc(-c2cc(C(=O)NCC3CCCO3)c3ccccc3n2)o1 (stereo not given)
Second: Cc1ccc(C(=O)NCC2CCCO2)o1 (stereo not given)
The viability of the first is lower: 98.3% for the first, 101% for the second.

Going from Clc1cccc(N=C2NN=C(c3ccc4c(c3)OCCO4)CS2)c1 to Cc1nc(Nc2ccc3c(c2)OCCO3)c2nnn(Cc3ccccc3Cl)c2n1, the viability falls from 101% to 98.4%.

Compared with COc1ccc(C2=CC(c3cccc(OC)c3)n3nnnc3N2)cc1 (stereo not given), COc1ccc(-c2nc3ccccc3n2CCC(C)C)cc1OC is higher in viability: 86.1% for the first, 99.3% for the second.

Going from CC(C)CC(N=C1NC(C)(C)Cc2ccccc21)C(=O)O (stereo not given) to CC(C)CNC(=O)CC(c1ccccc1)c1c(O)ccc2ccccc12 (stereo not given), the viability falls from 111% to 94.7%.

First: O=C(CN1CCCCCC1)N1c2ccccc2Sc2ccc(C(F)(F)F)cc21
Second: O=C(Nc1cccc(F)c1)c1ccc(S(=O)(=O)N2CCCC2)cc1
The viability of the first is lower: 96% for the first, 109% for the second.

Going from CCCCCCc1cc2cc(-c3nnc(-c4cccc(OC)c4)o3)c(=O)oc2cc1O to COCCn1c(SCc2nnc(-c3ccc(OC)c(OC)c3)o2)nc2sc3c(c2c1=O)CCC3, the viability rises from 64.8% to 99.8%.

Compared with COCCCn1c(SCC(=O)Nc2ccccc2)nnc1-c1ccncc1, Cc1nc2ccccc2c(=O)n1CCCn1ccnc1 is lower in viability: 108% for the first, 100% for the second.

Compared with Cc1ccc(NC(=O)N2CCC(c3nc4c(nnn4Cc4c(F)cccc4Cl)c(=O)[nH]3)CC2)cc1, Cc1cccc(N2CCN(C(=O)c3cnn4c(C(F)F)cc(-c5ccccc5)nc34)CC2)c1C is lower in viability: 95% for the first, 87.9% for the second.

Compared with OCCCN1c2ccccc2Nc2nnc(-c3ccccc3)cc21, O=C(CSc1nnc(Cc2ccccc2)n1-c1ccccc1)N1CCOCC1 is higher in viability: 89.3% for the first, 109% for the second.

Compared with C=CCO/N=C(\C)c1c(O)c(C)c(-c2ccccc2)n(-c2ccccc2)c1=O, Cc1nn(Cc2ccccc2)c2c1C(c1ccccc1)C(C#N)=C(N)O2 (stereo not given) is lower in viability: 99.4% for the first, 98.6% for the second.

Going from Cc1sc2nc(SCC(N)=O)n(C)c(=O)c2c1C to CCCn1c(=O)c2ccccc2n2c(SCC(=O)/C(C#N)=C(\C)N)nnc12, the viability falls from 93.8% to 93.4%.

Going from CCOc1cc(NC(=O)c2cnccn2)c(OCC)cc1NC(=O)c1ccc(C)cc1 to O=C(Nc1cccc(NC(=O)c2ccco2)c1)c1cnccn1, the viability rises from 97.9% to 103%.

First: COc1ccc(C(=O)Nc2ccc(F)cc2F)cc1
Second: COC(=O)c1cc2nc(-c3ccccc3)cc(C(F)(F)F)n2n1
The viability of the first is higher: 99.5% for the first, 97.7% for the second.

First: Fc1ccc(-n2c(Cc3ccccc3)nnc2SCc2nc(-c3ccc(Cl)cc3)no2)cc1
Second: CCCCNS(=O)(=O)c1ccc(S(=O)(=O)n2cnc3ccccc32)cc1
The viability of the first is higher: 111% for the first, 107% for the second.

Compared with CC(C)C(=O)NC(NC(=S)NC1CCS(=O)(=O)C1)C(Cl)(Cl)Cl (stereo not given), COc1ccc(CN(CC(=O)NC2CCCC2)C(=O)CCC(=O)Nc2cc(C)on2)cc1 is lower in viability: 104% for the first, 101% for the second.

First: COC(=O)c1cccc(-n2[nH]nnc2=S)c1
Second: Cc1cc(Br)ccc1NC(=O)C1CCCO1 (stereo not given)
The viability of the first is higher: 102% for the first, 91.1% for the second.

Compared with O=C(NCCCn1ccnc1)Nc1ccc(Cl)cc1Cl, CCCCOc1ccc(N(CC(=O)NCC2CCCO2)C(=O)CCC(=O)Nc2cc(C)ccn2)cc1 (stereo not given) is lower in viability: 102% for the first, 91.1% for the second.

Compared with COc1ccc(Br)cc1CN1CCN(C(=O)c2cccc(OC)c2OC)CC1, O=C1CCCCC(=O)c2ccccc2N1 is higher in viability: 94.1% for the first, 96.7% for the second.

First: CNc1nc(SC)nc(N(C#N)CC(=O)OC)n1
Second: CC1CCc2c(sc3nc4n(c(=O)c23)CCS4)C1 (stereo not given)
The viability of the first is higher: 107% for the first, 104% for the second.

In the case of Nc1c(C(=O)NCc2ccccc2)nnn1Cc1cccc(Cl)c1, the viability is reported as 44.6% (active).
With CCOC(=O)N1CCN(C(=O)c2nn(-c3ccc(C)cc3)c(=O)c3c2c2ccccc2n3C)CC1 the viability was 19.7% (active).
With COc1ccc(C)c(Cn2c(-c3nonc3N)nc3ccccc32)c1 the viability was 42.2% (active).
For Cc1ccc(-n2c(SCC(=O)Nc3ccc4c(c3)OCO4)nnc2-c2ccccn2)cc1, the viability was 42.1% (active).
With COc1ccc(CC(=O)Nc2ccc(-c3nnc(-c4ccc(C)cc4)o3)cc2)cc1 the viability was 30.9% (active).
With CN1CCN(CC(=O)Nc2sc3c(c2C#N)CCC(C(C)(C)C)C3)CC1 (stereo not given) the viability was 2.62% (active).
For CC(=O)Oc1cc2c(C(=O)NCCN3CCOCC3)c(C)oc2c2ccccc12, the viability was 8.08% (active).
In the case of CCOc1cccc(-n2nnnc2-c2ccc(OC)cc2)c1, the viability is reported as 47.7% (active).
For COc1ccc(NC(=O)/C(Cl)=C(/Cl)S(=O)Cc2ccc(C)cc2)cn1 (stereo not given), the viability was 1.6% (active).
In the case of N=c1c2c(-c3ccccc3)c(-c3ccccc3)n(Cc3ccccc3)c2ncn1CCCO, the viability is reported as 39% (active).
For C=CCn1c(SCC(=O)/C(C#N)=C(\C)N)nc2sc(C)c(C)c2c1=O, the viability was 34.3% (active).
In the case of CCOC(=O)N1CCN(S(=O)(=O)c2ccc(C(=O)Nc3ccc(F)cc3F)cc2)CC1, the viability is reported as 47.5% (active).
For CCCc1nc(NCc2ccc3c(c2)OCO3)c2nnn(Cc3ccccc3Cl)c2n1, the viability was 23.2% (active).
With Cc1ccc(-n2c(CNc3ccc(F)cc3)nnc2SCC(=O)N2CCOCC2)cc1 the viability was 2.59% (active).
With c1ccc2c(c1)C(=NC1CCCCC1)NC2=NC1CCCCC1 the viability was 40.6% (active).
In the case of OC(CNCC1CCCO1)Cn1c2ccc(Br)cc2c2cc(Br)ccc21 (stereo not given), the viability is reported as 2.96% (active).
With CCn1c(/C=C/c2ccc([N+](=O)[O-])o2)nc2ccccc2c1=O the viability was 9.18% (active).
With C=CCn1c(SCc2c(C)noc2C)nc2sc3c(c2c1=O)CCC(C)C3 (stereo not given) the viability was 47.2% (active).
For O=C1C=C(c2ccc(Cl)cc2)C(=O)N1Nc1ccccc1, the viability was 49.3% (active).
